Hits are enriched below; roughly 4.6% of the tested compounds scored in any of these assays.
RAM inhibit: yeast RAM network inhibition. S. cerevisiae dse1pr::URA3 reporter, 5-FOA growth OD615, 2 d; analog-sensitive cbk1-as2 kinase mutant strain. actives 1.8% (n = 190,000). inhibition, % at 50 µM;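 active means inhibition above a set limit, 3 SD over mean compound inhibition, cut at about 8.4% in these data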;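 further: 0% = DMSO-only wells with no growth and 100% = 10 µM 1-NA-PP1 full growth; inhibition rescues growth on 5-FOA so higher OD means more RAM inhibition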
WT yeast gro inh: growth inhibition of WT yeast, mitochondrial fusion screen; actives 2.1% (n = 190,000); inhibition, % at 10 µM; mitochondrial fusion phenotypic screen, WT strain; in the data active means inhibition above about 58%; tested in S. cerevisiae
Hck-Nef inh: human Hck-Nef kinase inhibition. P08631. Recombinant Hck-YEEI plus Nef, Z-Lyte FRET kinase assay. inhibition, % at 20 µM. actives 0.68% (n = 220,000). AID 463187;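 active means Hck-Nef kinase inhibition above about 50%, limit read from the data; inactive means inhibition below that limit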;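 further: 0% = DMSO with Hck plus Nef and 100% = Hck alone without Nef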
NCF1 inh: p47phox (human) inhibition. P14598. p47phox/p22phox peptide binding, fluorescence polarization, 2 h. inhibition, % at 24.7 µM. actives 0.53% (n = 220,000). AID 1274;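 active means inhibition above about 30%, limit read from the data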;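 further: 0% = p47phox with labelled peptide and 100% = labelled peptide alone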
Target sequence (P14598 whole entry, looked up): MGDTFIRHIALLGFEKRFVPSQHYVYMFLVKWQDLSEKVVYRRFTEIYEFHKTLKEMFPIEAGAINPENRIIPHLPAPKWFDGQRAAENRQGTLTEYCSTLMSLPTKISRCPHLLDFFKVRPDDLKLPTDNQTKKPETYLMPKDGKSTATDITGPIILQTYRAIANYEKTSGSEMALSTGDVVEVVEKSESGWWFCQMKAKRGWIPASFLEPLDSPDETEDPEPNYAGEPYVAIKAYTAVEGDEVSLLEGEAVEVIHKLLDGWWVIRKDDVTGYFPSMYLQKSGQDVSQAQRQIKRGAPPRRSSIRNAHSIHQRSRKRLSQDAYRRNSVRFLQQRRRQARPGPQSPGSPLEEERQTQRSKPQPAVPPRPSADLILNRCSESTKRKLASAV
Calb biofilm kill: mixtures killing C. albicans biofilm; actives 0.02% (n = 120,000); C. albicans biofilm persisters + clotrimazole, fluorescence viability; primary screen in compound mixtures of four per well; AID 1242; inhibition, % at 7.6 µM;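 active means inhibition above 30.3% in the primary screen of four-compound pools, then above 30% when the compound was retested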;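 further: compounds exposed to preformed 24 h biofilms for 48 h; 0% = untreated biofilm control and 100% = clotrimazole plus chlorhexidine kill blank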
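Test system: C. albicans biofilms. Buffer or medium: RPMI/MOPS medium, pH 7.0. Timing: 48 h compound exposure at 37 °C. Technique: Alamar Blue fluorescence. Evaluation: percent inhibition of biofilm viability.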
Arbovirus inh: antivirals against arbovirus infection. arbovirus infection cell-based antiviral screen. inhibition, % at 10 µM. actives 0.37% (n = 200,000). AID 1251; in the data active means inhibition above about 30%
An asterisk follows results filed as active; . = not tested or not shown.

SMILES | RAM inhibit | WT yeast gro inh | Hck-Nef inh | NCF1 inh | Calb biofilm kill | Arbovirus inh
S=C(NCCSCc1ccccc1Cl)Nc1ccccc1 | 6 | 67* | -1 | -6 | . | -29
O=C(CC(Nc1ccc(F)cc1)c1ccccc1)c1ccccc1 (centres undefined) | 1 | 78* | 0 | -13 | 13 | 2
CCOC(=O)c1c(C)n(O)c2ccc(Cl)cc2c1=O | 3 | -22 | -20 | -1 | . | 0
CN(c1ccc(O)cc1)c1nc(-c2cccs2)cs1 | -1 | 67* | 19 | -102 | -7 | 1
C/C(=N\Nc1cccc(Cl)c1)c1ccc(-n2ccnc2)cc1 | -1 | 66* | 7 | -10 | 17 | -26
O=c1c2ccccc2ncn1CCOc1ccccc1[N+](=O)[O-] | 1 | -5 | 5 | -44 | 6 | -1
CC(C)CCNC(=O)CCCOc1cc(=O)n(C)c2ccccc12 | 1 | 96* | 0 | -2 | . | -8
Cc1cc(C)c(NC(=O)COC(=O)/C=C/c2cccs2)c(C)c1 | 5 | -16 | 0 | 2 | 17 | 7
COCCCNCCCCOc1ccc(Br)cc1C | 1 | 32 | 6 | 41* | 1 | -34
CCOC(=O)/C(=C\c1ccc(OC(F)F)cc1)C1=Nn2c(nnc2-c2ccc(Cl)cc2)SC1 | 3 | 71* | 3 | -6 | 10 | -35
CCOC(=O)c1sc(NC(=O)c2cccs2)cc1C | 5 | 22 | 7 | -10 | . | -9
c1cncc(Nc2nc(-c3cccs3)cs2)c1 | 2 | 2 | 9 | -12 | . | 7
O=C(O)c1ccccc1CSc1ccccn1 | 0 | -7 | 11 | 5 | 15 | 32*
COCCNC(=O)CN(C(=O)CCC(=O)Nc1ccccn1)c1ccccc1F | 2 | -6 | 15 | 1 | 6 | 14
CSc1nsc2nc(=O)c(/C=C3\C(C)=Nc4ccccc43)c(N)n12 | 3 | 8 | -42 | -90 | 11 | 32*
COc1ccc(-c2ccc(C(c3c(C)[nH][nH]c3=O)c3c(C)[nH][nH]c3=O)o2)c([N+](=O)[O-])c1 | 0 | 20 | 22 | 42* | -2 | -8
COc1cc(CCCN2C(N)=NC[C@@H]2Cc2ccccc2)cc(OC)c1OC | . | . | 17 | 9 | 16 | .
O=C(COC(=O)c1cc(=O)c2ccccc2o1)Nc1ccc2ccccc2c1 | 4 | 13 | -4 | -2 | 18 | 5
O=C(Cn1cccc1C(=O)c1ccccc1)NCc1ccc2c(c1)OCO2 | 4 | . | 2 | -2 | . | -18
Cc1ccc(-n2c(O)c(/C=C3/C(c4ccccc4)=Nc4ccccc43)c(=O)[nH]c2=O)cc1 | 3 | 19 | 2 | -107 | 14 | 2
Cc1nn(C(C)C(=O)N2CCN(c3ccccn3)CC2)c(=O)c2cc3occc3n12 (centres undefined) | 2 | 2 | -2 | -6 | . | -8
CSc1ccc(/C=N/n2c(Cc3ccc(Br)cc3)n[nH]c2=S)cc1 | 10.0* | 71* | 14 | -142 | 3 | 11
CCOc1ccc(CSCCNC(=S)Nc2ccc(OC)cc2)cc1 | . | . | 10 | -15 | 18 | .
Clc1ccccc1CNc1nc2ccccc2n2cnnc12 | . | . | -6 | 5 | 31 | .
CC(=O)Nc1ccc(C(=O)NCC(=O)OCc2ccccc2F)cc1 | 2 | 7 | -5 | -5 | -3 | 5
SMILES | RAM inhibit | WT yeast gro inh | Hck-Nef inh | NCF1 inh | Calb biofilm kill | Arbovirus inh
COc1nccc(C(F)(F)F)c1C(=O)Nc1ccc(Cl)cc1 | . | . | 8 | -16 | 22 | .
Nc1c(O)ccc2c1C(=O)c1ccccc1C2=O | 3 | 48 | 7 | 80* | 21 | -8
Cc1nn(CC(O)Cn2c3c(c4ccccc42)CCN(C)C3=O)c(C)c1Br (centres undefined) | 1 | 11 | -1 | 0 | . | 36*
CN([C@@H](Cc1ccc(OS(=O)(=O)c2cccc3cnccc23)cc1)C(=O)N1CCN(c2ccccc2)CC1)S(=O)(=O)c1cccc2cnccc12 | 9.2* | -1 | -2 | -31 | 11 | -8
C#CCn1cnc2c(cnn2-c2ccc(C)c(C)c2)c1=O | 3 | 60* | 0 | -4 | . | -3
COc1ccc(-c2nnc3n2N=C(C)CS3)cc1 | 2 | 10 | 0 | -4 | . | -2
O=C(CN1C(=O)S/C(=C\c2ccc(F)cc2)C1=O)Nc1cccc(S(=O)(=O)NCc2ccco2)c1 | 5 | 1 | 1 | -13 | 9 | -10
Cc1ccc(Nc2ncccc2C(=O)NCc2cccs2)c(C)c1 | 2 | 67* | 0 | -17 | . | -24
S=C(NCCSCc1ccc(Cl)cc1)Nc1ccccc1 | 4 | 79* | 0 | -15 | . | -45
CCOc1ccccc1NC(=O)C1CCN(C(=O)c2cccs2)CC1 | 2 | -1 | 20 | -1 | 10 | -3
COc1ccc(S(=O)(=O)n2ccc(-c3cnc(-c4ccccc4)s3)n2)cc1 | 9.3* | 32 | -1 | 0 | . | 4
COc1cccc(-c2nc(-c3cccs3)no2)c1 | . | . | 9 | -4 | 21 | .
CCOC(=O)c1c(CC(C)C)csc1N | -1 | -10 | 2 | -6 | 13 | -1
O=C(O)CC12C[C@H]3C[C@@H](C1)CC(n1ncc(N4CCN(c5ccccc5)CC4)c(Cl)c1=O)(C3)C2 | 1 | 5 | 3 | -8 | 8 | 5
Cc1ccccc1-c1ncc(CN2CCC(CO)(CCCc3ccccc3)CC2)cn1 | 1 | 87* | 4 | -1 | 7 | -10
Cc1ccsc1/C=N/NC(=S)NCCc1ccccc1 | 2 | 69* | 1 | -15 | 10 | -4
O=C(NN1CCOCC1)c1cccc(COc2cccc(Br)c2)c1 | 3 | -10 | 3 | -2 | 0 | -2
CN(Cc1ccccc1)c1nc(N)c([N+](=O)[O-])c(NCc2ccccc2)n1 | 6 | 6 | 5 | -31 | 8 | 36*
CC(C)SC1=NC(C)(C)C=C(/C=C/c2ccc(Cl)cc2Cl)N1 | -1 | 77* | 0 | -19 | . | -29
Cc1ccc(C)c(N2C(=O)CN=C2Nc2ccccc2Cl)c1 | 4 | 8 | 0 | -13 | . | 2
COc1cc(-c2nc3c(c(C)nn3-c3ccccc3)c3cc(OC)c(OC)cc23)ccc1O | 8.9* | -6 | 2 | -21 | . | -21
COc1ccc(C(=O)CCC(C)(C)[N+](=O)[O-])cc1OC | 0 | -13 | 20 | -6 | 5 | 11
NS(=O)(=O)c1ccc(CCNC(=O)CNS(=O)(=O)c2cccc(Br)c2)cc1 | -1 | -9 | 11 | 2 | 11 | -1
O=C(CSc1nnc(-c2cc3ccccc3cc2O)n1Cc1ccco1)c1ccc(F)cc1 | 8.4* | 30 | 1 | -12 | . | -26
